Measured values: ChEMBL document CHEMBL1914308, “N-fused imidazoles as novel anticancer agents that inhibit catalytic activity of topoisomerase IIα and induce apoptosis in G1/S phase” (J Med Chem, 2011)
Active and inactive are the calls of the source. The calls are words filed in the database; no cut-off is given here.

Assays:
[1] = target: T1, DNA topoisomerase 2-alpha (Homo sapiens, UniProt P11388); test: Inhibition of human topoisomerase 2 alpha-mediated decatenation of kDNA at 100 uM by agarose gel electrophoresis
T1 sequence (P11388 whole entry): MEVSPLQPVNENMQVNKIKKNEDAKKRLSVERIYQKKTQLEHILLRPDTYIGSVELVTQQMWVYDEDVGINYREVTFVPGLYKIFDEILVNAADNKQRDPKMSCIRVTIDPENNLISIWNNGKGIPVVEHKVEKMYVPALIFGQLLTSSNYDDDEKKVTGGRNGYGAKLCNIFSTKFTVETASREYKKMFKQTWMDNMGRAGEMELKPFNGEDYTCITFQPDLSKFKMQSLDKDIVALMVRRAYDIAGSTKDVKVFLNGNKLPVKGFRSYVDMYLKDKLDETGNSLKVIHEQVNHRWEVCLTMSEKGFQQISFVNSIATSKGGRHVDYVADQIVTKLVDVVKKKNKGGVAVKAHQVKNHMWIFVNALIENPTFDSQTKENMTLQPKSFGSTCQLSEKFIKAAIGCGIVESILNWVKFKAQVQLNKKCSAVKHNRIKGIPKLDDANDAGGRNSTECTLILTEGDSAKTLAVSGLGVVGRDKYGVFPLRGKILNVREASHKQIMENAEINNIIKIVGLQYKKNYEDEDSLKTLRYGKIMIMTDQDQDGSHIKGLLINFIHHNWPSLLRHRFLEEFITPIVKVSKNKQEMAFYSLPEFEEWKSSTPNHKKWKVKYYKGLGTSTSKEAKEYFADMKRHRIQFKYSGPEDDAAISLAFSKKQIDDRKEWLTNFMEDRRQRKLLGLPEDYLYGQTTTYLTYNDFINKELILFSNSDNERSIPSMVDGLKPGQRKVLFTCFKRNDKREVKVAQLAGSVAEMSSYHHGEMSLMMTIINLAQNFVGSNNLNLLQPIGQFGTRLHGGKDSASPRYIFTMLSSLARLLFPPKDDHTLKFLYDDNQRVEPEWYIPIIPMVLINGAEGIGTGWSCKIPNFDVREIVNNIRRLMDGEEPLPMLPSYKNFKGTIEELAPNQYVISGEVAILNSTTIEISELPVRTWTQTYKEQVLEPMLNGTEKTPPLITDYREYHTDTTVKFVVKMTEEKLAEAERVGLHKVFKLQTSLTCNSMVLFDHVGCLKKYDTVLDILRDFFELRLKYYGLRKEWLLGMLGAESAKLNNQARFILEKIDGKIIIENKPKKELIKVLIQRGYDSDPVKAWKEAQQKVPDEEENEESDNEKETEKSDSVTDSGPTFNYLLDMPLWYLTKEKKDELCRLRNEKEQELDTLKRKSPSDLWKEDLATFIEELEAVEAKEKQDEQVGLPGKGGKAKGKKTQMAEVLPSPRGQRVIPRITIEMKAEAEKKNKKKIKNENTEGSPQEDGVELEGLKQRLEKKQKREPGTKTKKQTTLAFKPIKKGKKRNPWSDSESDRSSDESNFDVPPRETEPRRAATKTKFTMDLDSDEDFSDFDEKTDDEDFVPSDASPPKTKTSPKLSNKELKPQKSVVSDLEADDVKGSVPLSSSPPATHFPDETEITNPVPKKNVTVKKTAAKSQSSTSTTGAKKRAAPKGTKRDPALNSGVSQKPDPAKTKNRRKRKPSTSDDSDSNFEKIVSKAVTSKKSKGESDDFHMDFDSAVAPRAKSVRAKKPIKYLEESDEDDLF
In short: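 150 ng kDNA with 2–4 units purified human topo II and 100 μM compound in DMSO, buffer 0.5 M Tris-HCl pH 8, NaCl, MgCl2, DTT, BSA with ATP (stock buffer concentrations), 20 μL, 37 °C 30 min. Stopped with SDS, proteinase K 37 °C 15 min; 1% agarose in TAE with 0.5 μg/mL EtBr; bands quantified by densitometry; etoposide 100 μM as reference.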

[2] = target: T1, DNA topoisomerase 2-alpha; test: Inhibition of human topoisomerase 2 alpha-mediated relaxation of pRYG plasmid DNA at 100 uM by agarose gel electrophoresis
In short: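 250 ng supercoiled pRYG plasmid, 2–4 units hTopoIIα, 100 μM compound, ATP-containing Tris pH 8 buffer, 20 μL, 37 °C 30 min; SDS/proteinase K stop; 1% agarose in TAE without EtBr, post-stained 0.5 μg/mL EtBr; products quantified densitometrically.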

[3] = target: T1, DNA topoisomerase 2-alpha; test: Inhibition of etoposide poisoning activity against human recombinant DNA topoisomerase 2alpha assessed as enhancement of in relaxation of supercoiled plasmid pBR322 DNA at 100 uM after 30 mins by agarose gel electrophoresis
HEK293 [4] = test: Cytotoxicity against human HEK293 cells assessed as cell survival after 48 hrs by MTT assay; type: functional; conditions: HEK293, 48 h, read-out: LC50 (the source's name)
In short: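 HEK 293 cells were cultured in DMEM with 10% FBS and antibiotics at 37 °C in 5% CO₂. At 60–70% confluence they were treated for 48 h with various concentrations, diluted in DMEM from 100 mM DMSO stocks. Survival was read by MTT. LC₅₀ is the concentration killing 50% of cells. Data are mean ± SD of three independent experiments.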

HEK293 [5] = test: Anticlonogenic activity against human HEK293 cells assessed as inhibition of colony formation of cells at 20 to 100 uM after 48 hrs by crystal violet staining; type: functional, cell-based
In short: (§1)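 Clonogenic survival in HEK 293 and Vero cells, 48 h exposure at graded concentrations; % survival plotted; mean ± SD of three independent experiments. Cells grown in DMEM with 10% FBS and 1% antibiotic at 37 °C, 5% CO2; compound diluted from 100 mM DMSO stock into DMEM, added at 60–70% confluence.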

[6] = Cytotoxicity activity against african green monkey Vero assessed as cell survival at 100 uM after 48 hrs by MTT assay; type: cell-based; conditions: chlorocebus sabaeus, Vero cells; read-out: Activity
In short: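 MTT survival of HEK 293 and Vero cells after 48 h with compound at graded concentrations. DMEM, 10% FBS, 37 °C, 5% CO2; dilutions in DMEM from 100 mM DMSO stock, added at 60–70% confluence. Mean ± SD of three independent experiments.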

Vero = test: Anticlonogenic activity against african green monkey Vero cells assessed as inhibition of colony formation of cells at 20 to 100 uM after 48 hrs by crystal violet staining; type: cell-based; conditions: chlorocebus sabaeus; in short: as §1
[7] = target: T1, DNA topoisomerase 2-alpha; test: Inhibition of human topoisomerase 2 alpha-mediated unwinding of supercoiled DNA assessed as DNA intercalation at 100 uM by agarose gel electrophoresis
In short: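 250 ng negatively supercoiled E. coli plasmid incubated 20 min at 37 °C with 1 μg/mL ethidium bromide (intercalator control), 100 μM etoposide or test compound; run on 1% agarose in TAE without EtBr, then post-stained with 0.5 μg/mL EtBr; mobility retardation scored.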

HEK293 [8] = test: Anticlonogenic activity against human HEK293 cells after 48 hrs by crystal violet staining; type: functional; conditions: HEK293, 48 h, read-out: LC50 (the source's name)
In short: (§2)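 HEK 293 and Vero cells were grown in DMEM with 10% FBS and 1% penicillin/streptomycin at 37 °C in 5% CO₂. At 60–70% confluence they were exposed for 48 h to a range of concentrations, diluted in DMEM from 100 mM DMSO stocks. Colony survival is expressed as %. Values are mean ± SD of three independent experiments; LC₅₀ is the concentration killing half the cells.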

[9] = target: T1, DNA topoisomerase 2-alpha; test: Inhibition of etoposide poisoning activity against human recombinant DNA topoisomerase 2alpha assessed as enhancement of in relaxation of supercoiled plasmid pBR322 DNA at 200 uM after 30 mins by agarose gel electrophoresis
[10] = Anticlonogenic activity against african green monkey Vero after 48 hrs by crystal violet staining; type: ADME, cell-based; conditions: chlorocebus sabaeus, Vero cells; read-out: LC50; in short: as §2
[11] = target: T1, DNA topoisomerase 2-alpha; conditions: HEK293, 100 uM
[12] = target: T1, DNA topoisomerase 2-alpha; conditions: HEK293, 100 uM; remark: listed apart in the source
HEK293 [13] = test: Cytotoxicity against human HEK293 cells assessed as cell survival at 30 uM after 48 hrs by MTT assay; type: functional; conditions: HEK293, 48 h, read-out: Activity

Structure (SMILES): CC(C)(C)Nc1c(-c2ccc(Cl)cc2)nc2[nH]c3ccccc3n12
- inhibition [1]: Active

Structure (SMILES): CC(C)(C)Nc1cnc2cnccn12
- inhibition [1]: inactive

Structure (SMILES): COc1ccc(-c2nc3cnccn3c2N)cc1
- inhibition [2]: Active
- inhibition [1]: Active

Structure (SMILES): CC(C)(C)Nc1c(-c2ccc(Cl)cc2)nc2cnccn12
- inhibition [3]: inactive
- inhibition [2]: Active
- CC50 (HEK293 [4]): 10 µM
- inhibition (HEK293 [5]): Dose-dependent effect
- viability at 48 h, 100 µM [6]: < 50%
- inhibition (INH) (Vero): Dose-dependent effect
- inhibition [7]: inactive
- CC50 (HEK293 [8]): 20 µM
- inhibition [1]: Active
- inhibition [9]: inactive
- CC50 at 48 h [10]: 25 µM

Structure (SMILES): CC(C)(C)Nc1c(-c2ccc(Cl)cc2)nc2ccc(Cl)cn12
- inhibition [2]: Active
- inhibition [1]: Active

Structure (SMILES): CCCc1nc2ccccn2c1NC(C)(C)C
- inhibition [1]: inactive

Structure (SMILES): CC(C)(C)Nc1c(-c2ccccc2Cl)nc2cnccn12
- inhibition [1]: Active

Structure (SMILES): COc1cccc(-c2nc3cnccn3c2NC(C)(C)C)c1
- inhibition [1]: inactive

Structure (SMILES): CC(C)(C)Nc1c(-c2ccc(C(=O)O)cc2)nc2cnccn12
- inhibition [1]: inactive

Structure (SMILES): CCOC(=O)c1cnn2c(NC(C)(C)C)c(-c3ccc(Cl)cc3)[nH]c12
- inhibition [3]: inactive
- inhibition [2]: Active
- CC50 (HEK293 [4]): 15 µM
- inhibition (HEK293 [5]): Dose-dependent effect
- viability at 48 h, 100 µM [6]: < 50%
- inhibition (INH) (Vero): Dose-dependent effect
- inhibition [7]: inactive
- CC50 (HEK293 [8]): 15 µM
- inhibition [1]: Active
- inhibition [9]: inactive
- CC50 at 48 h [10]: 22 µM

Structure (SMILES): CC(C)(C)Nc1cnc2ccccn12
- inhibition [1]: inactive

Structure (SMILES): Cc1ccn2c(NC(C)(C)C)c(-c3ccc(Cl)cc3)nc2c1
- inhibition [1]: inactive

Structure (SMILES): CC(C)(C)Nc1c(-c2ccc(F)cc2)nc2ccc(Cl)cn12
- inhibition [1]: Active

Structure (SMILES): CC(C)(C)Nc1c(-c2ccc(Cl)cc2)nc2ncccn12
- inhibition [1]: Active

Structure (SMILES): N#Cc1ccc(-c2nc3ccc(Br)cn3c2N)cc1
- inhibition [1]: Active

Structure (SMILES): COc1cc([C@@H]2c3cc4c(cc3[C@@H](O[C@@H]3O[C@@H]5CO[C@@H](C)O[C@H]5[C@H](O)[C@H]3O)[C@H]3COC(=O)[C@H]23)OCO4)cc(OC)c1O [ETOPOSIDE]
- inhibition [3]: Active
- inhibition [11]: inactive
- CC50 (HEK293 [4]): 90 µM
- inhibition [12]: Active
- inhibition [7]: inactive
- inhibition [9]: inactive

Structure (SMILES): Nc1c(-c2ccc(Cl)cc2)nc2cnccn12
- inhibition [3]: inactive
- inhibition [2]: Active
- CC50 (HEK293 [4]): 17 µM
- inhibition (HEK293 [5]): Dose-dependent effect
- viability at 48 h, 100 µM [6]: < 50%
- inhibition (INH) (Vero): Dose-dependent effect
- inhibition [7]: inactive
- CC50 (HEK293 [8]): 16 µM
- inhibition [1]: Active
- inhibition [9]: inactive
- CC50 at 48 h [10]: 28 µM

Structure (SMILES): CC(C)(C)Nc1nc2ncccn2c1-c1ccc(C#N)cc1
- inhibition [1]: inactive

Structure (SMILES): Clc1ccc(-c2nc3cnccn3c2NC2CCCCC2)cc1
- inhibition [1]: inactive

Structure (SMILES): CC(C)(C)Nc1c(-c2ccccc2)nc2cnccn12
- inhibition [1]: inactive

Structure (SMILES): CN(C)c1ccc(-c2nc3ccccn3c2NC(C)(C)C)cc1
- inhibition [1]: Active

Structure (SMILES): CCOC(=O)c1cnn2c(NC3CCCCC3)c(-c3ccc(Cl)cc3)[nH]c12
- inhibition [1]: Active

Structure (SMILES): CCOC(=O)c1cnn2c(N)c(-c3ccc(Cl)cc3)[nH]c12
- inhibition [3]: inactive
- inhibition [2]: Active
- CC50 (HEK293 [4]): 25 µM
- inhibition (HEK293 [5]): Dose-dependent effect
- viability at 48 h, 100 µM [6]: < 50%
- inhibition (INH) (Vero): Dose-dependent effect
- inhibition [7]: inactive
- CC50 (HEK293 [8]): 25 µM
- inhibition [1]: Active
- inhibition [9]: inactive
- CC50 at 48 h [10]: 62 µM

Structure (SMILES): Nc1c(-c2ccccn2)nc2ccc(Cl)cn12
- inhibition [1]: inactive

Structure (SMILES): CC(C)(C)Nc1c(-c2ccccn2)nc2ccccn12
- inhibition [2]: Active
- inhibition [1]: Active

Structure (SMILES): CC(C)(C)Nc1c(-c2ccc(Cl)cc2)nc2ccccn12
- inhibition [1]: inactive

Structure (SMILES): O=c1[nH]cc(F)c(=O)[nH]1 [FLUOROURACIL]
- viability at 30 µM (HEK293 [13]): 50%

Structure (SMILES): CC(C)(C)Nc1c(-c2cccc3ccccc23)nc2ccccn12
- inhibition [1]: Active

Structure (SMILES): CC(C)(C)Nc1c(-c2ccc[nH]2)nc2ccccn12
- inhibition [1]: inactive

Structure (SMILES): Nc1c(-c2ccc(Cl)cc2)nc2ccccn12
- inhibition [2]: Active
- inhibition [1]: Active
